The source made the active and inactive calls. No cut-off for these calls is given here.
Legend:
K562 [1] = assay: Cell cycle arrest in human K562 cells assessed as accumulation at sub G1 phase at 10 uM after 24 hrs by propidium iodide staining-based flow cytometric analysis (reference value: 15%); assay type: functional
K562 [2] = assay: Cell cycle arrest in human K562 cells assessed as accumulation at G2/M phase assessed as accumulation of histone H3 phosphorylation at serine 10 residues at 5 uM after 24 hrs by propidium iodide staining-based flow cytometric analysis (reference value: 2.2%); assay type: functional
[3] = biological target: Cyclin-dependent kinase 1 (Homo sapiens) (UniProt P06493); assay: Inhibition of CDK1 (unknown origin)
Sequence of Cyclin-dependent kinase 1 (Homo sapiens) (P06493 whole entry, looked up): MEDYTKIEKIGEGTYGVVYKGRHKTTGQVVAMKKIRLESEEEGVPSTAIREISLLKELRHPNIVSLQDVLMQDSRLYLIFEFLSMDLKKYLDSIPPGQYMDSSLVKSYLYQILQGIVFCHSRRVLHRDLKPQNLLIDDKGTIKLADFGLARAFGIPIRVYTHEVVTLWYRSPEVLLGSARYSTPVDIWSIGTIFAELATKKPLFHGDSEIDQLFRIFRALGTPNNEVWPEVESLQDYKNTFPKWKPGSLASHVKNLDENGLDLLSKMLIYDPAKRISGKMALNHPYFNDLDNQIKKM

[4] = biological target: T1, Aurora kinase A (Homo sapiens) (UniProt O14965); assay: Inhibition of Aurora A (unknown origin)
T1 sequence (whole entry): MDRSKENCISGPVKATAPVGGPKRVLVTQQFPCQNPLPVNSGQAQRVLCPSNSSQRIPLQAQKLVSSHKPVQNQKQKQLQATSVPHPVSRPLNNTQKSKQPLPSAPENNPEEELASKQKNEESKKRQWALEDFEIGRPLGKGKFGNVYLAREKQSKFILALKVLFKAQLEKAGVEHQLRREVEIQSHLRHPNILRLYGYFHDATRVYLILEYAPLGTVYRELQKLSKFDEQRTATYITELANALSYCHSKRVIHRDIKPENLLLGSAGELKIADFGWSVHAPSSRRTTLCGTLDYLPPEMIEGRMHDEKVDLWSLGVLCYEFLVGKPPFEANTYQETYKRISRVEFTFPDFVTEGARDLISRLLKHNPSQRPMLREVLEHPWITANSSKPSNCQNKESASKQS

[5] = biological target: T2, Serine/threonine-protein kinase Nek2 (Homo sapiens) (UniProt P51955); assay: Inhibition of NEK2 (unknown origin)
T2 sequence (whole entry): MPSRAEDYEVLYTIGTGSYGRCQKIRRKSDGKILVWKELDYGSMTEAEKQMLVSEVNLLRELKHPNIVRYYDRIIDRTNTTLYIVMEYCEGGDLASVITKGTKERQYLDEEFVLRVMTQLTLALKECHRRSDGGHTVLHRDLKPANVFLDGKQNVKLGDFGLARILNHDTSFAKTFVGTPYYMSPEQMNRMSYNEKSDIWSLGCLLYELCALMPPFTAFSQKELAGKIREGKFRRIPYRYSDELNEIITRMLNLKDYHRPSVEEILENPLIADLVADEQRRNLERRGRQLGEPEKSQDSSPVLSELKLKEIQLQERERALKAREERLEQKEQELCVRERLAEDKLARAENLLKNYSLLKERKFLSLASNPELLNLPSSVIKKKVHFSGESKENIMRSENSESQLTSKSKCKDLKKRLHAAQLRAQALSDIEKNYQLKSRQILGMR

[6] = biological target: T3, Dual specificity protein kinase TTK (Homo sapiens) (UniProt P33981); assay: Inhibition of TTK (unknown origin)
T3 sequence (whole entry): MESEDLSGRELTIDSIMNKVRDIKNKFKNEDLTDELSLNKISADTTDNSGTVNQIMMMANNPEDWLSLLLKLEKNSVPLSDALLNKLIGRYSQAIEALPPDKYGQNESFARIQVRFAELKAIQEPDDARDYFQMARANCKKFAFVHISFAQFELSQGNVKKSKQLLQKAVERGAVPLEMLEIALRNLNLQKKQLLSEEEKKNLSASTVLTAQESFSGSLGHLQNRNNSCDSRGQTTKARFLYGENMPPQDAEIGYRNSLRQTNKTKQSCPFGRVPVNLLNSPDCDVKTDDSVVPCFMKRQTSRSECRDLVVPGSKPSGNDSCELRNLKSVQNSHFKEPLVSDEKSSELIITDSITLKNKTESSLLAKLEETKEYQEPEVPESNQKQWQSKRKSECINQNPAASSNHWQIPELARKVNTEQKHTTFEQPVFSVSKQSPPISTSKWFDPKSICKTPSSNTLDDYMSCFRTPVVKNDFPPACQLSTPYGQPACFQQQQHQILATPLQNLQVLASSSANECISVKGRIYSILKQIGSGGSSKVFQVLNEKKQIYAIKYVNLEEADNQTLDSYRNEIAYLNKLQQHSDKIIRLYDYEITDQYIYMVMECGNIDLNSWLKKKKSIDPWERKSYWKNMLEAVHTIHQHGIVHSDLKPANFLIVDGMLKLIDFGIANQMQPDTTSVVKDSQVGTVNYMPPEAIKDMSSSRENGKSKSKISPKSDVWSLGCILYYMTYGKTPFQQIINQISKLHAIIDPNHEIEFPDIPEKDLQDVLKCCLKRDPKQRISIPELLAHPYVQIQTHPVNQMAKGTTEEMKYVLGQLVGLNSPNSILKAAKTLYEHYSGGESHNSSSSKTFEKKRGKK

K562 [7] = assay: Induction of apoptosis in human K562 cells assessed as increase in phosphorylated Bcl2 level at 1.25 to 20 uM after 24 hrs by immunoblotting; assay type: functional, cell-based
Method in brief: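 Cells treated 24 h with a range of doses, with 1 μM doxorubicin as control. Cells were harvested into Laemmli buffer, run on SDS-PAGE and blotted to nitrocellulose. Membranes were probed overnight with primary antibodies (PARP, Ser139-phospho-H2AX, Bcl-2, β-actin loading control), then peroxidase secondaries, with ECL detection on a CCD imager.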

inhibition [3]: inactive
inhibition [4]: inactive
inhibition [5]: inactive
inhibition [6]: inactive
Structure (SMILES): CCCCCc1cc2nn(-c3ccccc3)cc2cn1
Activity (K562 [1]): 35.4%
Activity (K562 [2]): 20.4%
Activity (K562 [7]): Active

— ChEMBL document CHEMBL4229372, “Synthesis and anti-mitotic activity of 2,4- or 2,6-disubstituted- and 2,4,6-trisubstituted-2H-pyrazolo[4,3-c]pyridines” (2018)
